Laboratory results published in ChEMBL document CHEMBL3259809, “Oxazolidinone derivatives: cytoxazone-linezolid hybrids induces apoptosis and senescence in DU145 prostate cancer cells” (Eur J Med Chem, 2014).
Active and inactive are the calls of the source. The rule behind the calls is not given here.

Tests used:
MCF7 = assay: Cytotoxicity against human MCF7 cells; assay type: functional, cell-based
Procedure, shortened: (§1)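 SRB assay. 5000 cells/well were seeded in medium with 10% serum and left 18-20 h at 5% CO2 to adhere. Final compound 0 to 100 μM for 48 h at 37 °C; DMSO vehicle, doxorubicin positive control. Cells fixed in 10% TCA 1 h at 4 °C, stained 30 min with 0.057% SRB, washed with 1% acetic acid. Dye solubilised in 10 mM Tris base, A510 read, IC50 derived.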

A549 = assay: Cytotoxicity against human A549 cells; assay type: functional, cell-based; procedure, shortened: as §1
DU-145 [1] = assay: Cytotoxicity against human DU145 cells; assay type: functional, cell-based; procedure, shortened: as §1
HeLa = assay: Cytotoxicity against human HeLa cells; assay type: functional, cell-based; procedure, shortened: as §1
DU-145 [2] = assay: Cell cycle arrest in human DU145 cells assessed as accumulation at S phase at 25 uM after 48 hrs by propidium iodide staining-based flow cytometric analysis (reference value: 5.77%); assay type: functional
DU-145 [3] = assay: Induction of apoptosis in human DU145 cells assessed as caspase-9 activation using Ac-LEHD-AFC as substrate after 48 hrs by fluorometric analysis; assay type: functional, cell-based
Procedure, shortened: (§2)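 DU145 exposed to several concentrations for 48 h; DMSO negative, doxorubicin positive control. Cells lysed in 50 mM HEPES, 5 mM CHAPS, 5 mM DTT, pH 7.5. Lysate incubated with substrate in 20 mM HEPES pH 7.5, 0.1% CHAPS, 2 mM EDTA, 5 mM DTT for 2 h at 37 °C. AMC read at ex/em 380/460 nm (caspase-3), AFC at 400/505 nm (caspase-9). Values normalised to Bradford protein and expressed relative to DMSO; triplicates, means.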

DU-145 [4] = assay: Cell cycle arrest in human DU145 cells assessed as accumulation at S phase at 10 uM after 48 hrs by propidium iodide staining-based flow cytometric analysis (reference value: 5.77%); assay type: functional
DU-145 [5] = assay: Cell cycle arrest in human DU145 cells assessed as accumulation at G2/M phase at 20 uM after 48 hrs by propidium iodide staining-based flow cytometric analysis (reference value: 23.09%); assay type: functional
DU-145 [6] = assay: Cell cycle arrest in human DU145 cells assessed as accumulation at S phase at 5 uM after 48 hrs by propidium iodide staining-based flow cytometric analysis (reference value: 5.77%); assay type: functional
DU-145 [7] = assay: Cell cycle arrest in human DU145 cells assessed as accumulation at G2/M phase at 5 uM after 48 hrs by propidium iodide staining-based flow cytometric analysis (reference value: 23.09%); assay type: functional
DU-145 [8] = assay: Cytotoxicity against human DU145 cells assessed as inhibition of colony formation on soft agar media after 9 days by crystal violet staining-based microscopic analysis; assay type: functional, cell-based
Procedure, shortened: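 Soft agar assay. Base layer was 0.5% agar in growth medium with 10% serum. On top, 2.5×10^4 DU145 cells were set in 0.35% agar containing compound (0–25 μM). Medium plus compound replenished every 3 days for 9 days. Stained with 0.005% crystal violet, then colonies photographed and counted under a microscope.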

DU-145 [9] = assay: Cell cycle arrest in human DU145 cells assessed as accumulation at G0/G1 phase at 15 uM after 48 hrs by propidium iodide staining-based flow cytometric analysis (reference value: 70.54%); assay type: functional
DU-145 [10] = assay: Cytotoxicity against human DU145 cells assessed as change in cell morphology at 5 to 25 uM after 48 hrs by microscopic analysis; assay type: functional, cell-based
Procedure, shortened: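 DU145 cells seeded in 24-well plates and left 18-20 h, then exposed to increasing concentrations for 48 h with a DMSO comparison. Morphology examined and imaged by light microscopy.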

DU-145 [11] = assay: Cell cycle arrest in human DU145 cells assessed as accumulation at G2/M phase at 25 uM after 48 hrs by propidium iodide staining-based flow cytometric analysis (reference value: 23.09%); assay type: functional
DU-145 [12] = assay: Cell cycle arrest in human DU145 cells assessed as accumulation at G2/M phase at 10 uM after 48 hrs by propidium iodide staining-based flow cytometric analysis (reference value: 23.09%); assay type: functional
DU-145 [13] = assay: Cell cycle arrest in human DU145 cells assessed as accumulation at S phase at 20 uM after 48 hrs by propidium iodide staining-based flow cytometric analysis (reference value: 5.77%); assay type: functional
DU-145 [14] = assay: Induction of senescence in human DU145 cells at 5 to 25 uM after 48 hrs by SA-beta-gal staining-based microscopic analysis; assay type: functional, cell-based
Procedure, shortened: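 DU145 in 24-well plates treated for 48 h. Cells washed with PBS and fixed 5 min at room temperature in 2% formaldehyde/0.2% glutaraldehyde. Stained overnight at 37 °C in 40 mM citric acid/Na phosphate (pH 6.0), 5 mM each ferro- and ferricyanide, 150 mM NaCl, 2 mM MgCl2, 1 mg/ml X-gal. Positive cells observed and photographed by microscopy.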

DU-145 [15] = assay: Cell cycle arrest in human DU145 cells assessed as accumulation at G0/G1 phase at 20 uM after 48 hrs by propidium iodide staining-based flow cytometric analysis (reference value: 70.54%); assay type: functional
DU-145 [16] = assay: Induction of apoptosis in human DU145 cells assessed as change in mitochondrial membrane potential at 8.5 to 20 uM after 24 hrs by JC-1 dye-based assay; assay type: functional, cell-based
Procedure, shortened: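 DU145 seeded in 24-well plates and left 18 h at 37 °C, 5% CO2, then treated for 24 h, DMSO control. Stained with JC-1 working solution (stock mixed 1:1 with growth medium) for 20 min at 37 °C. Washed twice with medium, then red (aggregate) versus green (monomer) fluorescence viewed by microscopy.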

DU-145 [17] = assay: Cell cycle arrest in human DU145 cells assessed as accumulation at G0/G1 phase at 5 uM after 48 hrs by propidium iodide staining-based flow cytometric analysis (reference value: 70.54%); assay type: functional
DU-145 [18] = assay: Cell cycle arrest in human DU145 cells assessed as accumulation at G0/G1 phase at 25 uM after 48 hrs by propidium iodide staining-based flow cytometric analysis (reference value: 70.54%); assay type: functional
DU-145 [19] = assay: Cell cycle arrest in human DU145 cells assessed as accumulation at G0/G1 phase at 10 uM after 48 hrs by propidium iodide staining-based flow cytometric analysis (reference value: 70.54%); assay type: functional
DU-145 [20] = assay: Cell cycle arrest in human DU145 cells assessed as accumulation at S phase at 15 uM after 48 hrs by propidium iodide staining-based flow cytometric analysis (reference value: 5.77%); assay type: functional
DU-145 [21] = assay: Cell cycle arrest in human DU145 cells assessed as accumulation at G2/M phase at 15 uM after 48 hrs by propidium iodide staining-based flow cytometric analysis (reference value: 23.09%); assay type: functional
DU-145 [22] = assay: Induction of apoptosis in human DU145 cells assessed as caspase-3 activation using Ac-DEVD-AMC as substrate after 48 hrs by fluorometric analysis; assay type: functional, cell-based; procedure, shortened: as §2

For `COc1ccc([C@@H]2[C@@H](CCO)OC(=O)N2c2ccc(N3CCOCC3)c(F)c2)cc1`, the IC50 (MCF7) was over 100 µM, the IC50 (A549) was 30.3 µM and the IC50 (DU-145 [1]) was 69.5 µM. For the same compound, the IC50 (HeLa) was 43.2 µM.
Compound `COc1ccc([C@@H]2[C@@H](COC(=O)c3ccccc3)OC(=O)N2c2ccc(N3CCOCC3)c(F)c2)cc1` has an IC50 (MCF7) of 74 µM, an IC50 (A549) of 23.9 µM and an IC50 (DU-145 [1]) of 21.1 µM. The IC50 (HeLa) was 57.6 µM.
For `C=CC(=O)OCCC(=O)OC[C@@H]1OC(=O)N(c2ccc(N3CCOCC3)c(F)c2)[C@@H]1c1ccc(OC)cc1`, the IC50 (MCF7) was 61.5 µM, the IC50 (A549) was 42.4 µM and the IC50 (DU-145 [1]) was 31.8 µM. The IC50 (HeLa) was 28.6 µM.
In the case of `C=C[C@H]1OC(=O)N(c2ccc(N3CCOCC3)c(F)c2)[C@@H]1c1ccc(OC)cc1`, the IC50 (MCF7) is reported as 70 µM, the IC50 (A549) is reported as 24.4 µM and the IC50 (DU-145 [1]) is reported as 48.2 µM. It also gave an IC50 (HeLa) of 48.6 µM.
`COc1ccc([C@@H]2[C@@H](CO)OC(=O)N2c2ccc(N3CCOCC3)c(F)c2)cc1` showed an IC50 (MCF7) of over 100 µM, an IC50 (A549) of 24.6 µM and an IC50 (DU-145 [1]) of 24.9 µM. It also gave an IC50 (HeLa) of 86.6 µM.
`COc1ccc([C@@H]2[C@H](COC(=O)c3ccccc3)OC(=O)N2c2ccc(N3CCOCC3)c(F)c2)cc1` was tested, and the IC50 (MCF7) was 69.4 µM, the IC50 (A549) was 24.8 µM and the IC50 (DU-145 [1]) was 30.8 µM. It also gave an IC50 (HeLa) of 19.2 µM.
`COc1ccc([C@@H]2[C@@H](CNC(C)=O)OC(=O)N2c2ccc(N3CCOCC3)c(F)c2)cc1` gave an IC50 (MCF7) of over 100 µM, an IC50 (A549) of 54.4 µM and an IC50 (DU-145 [1]) of 26.8 µM. It also gave an IC50 (HeLa) of 51.3 µM.
For `COc1ccc([C@@H]2[C@@H](CN)OC(=O)N2c2ccc(N3CCOCC3)c(F)c2)cc1`, the IC50 (MCF7) was over 100 µM, the IC50 (A549) was 21.2 µM and the IC50 (DU-145 [1]) was 33 µM. For the same compound, the IC50 (HeLa) was over 100 µM.
For `C=C[C@H]1OC(=O)N[C@@H]1c1ccc(OC)cc1`, the IC50 (MCF7) was over 100 µM, the IC50 (A549) was 21.3 µM and the IC50 (DU-145 [1]) was 32.8 µM. It also gave an IC50 (HeLa) of 39.8 µM.
`COc1ccc([C@H]2NC(=O)O[C@@H]2CO)cc1` was tested, and the IC50 (MCF7) was over 100 µM, the IC50 (A549) was 31.2 µM and the IC50 (DU-145 [1]) was 40.6 µM. The IC50 (HeLa) was 56.7 µM.
`COc1ccc([C@H]2NC(=O)O[C@H]2CO)cc1` gave an IC50 (MCF7) of 82.4 µM, an IC50 (A549) of 25.5 µM and an IC50 (DU-145 [1]) of 46.5 µM. For the same compound, the IC50 (HeLa) was 26 µM.
`C=CC(=O)OCCC(=O)OC[C@H]1OC(=O)N(c2ccc(N3CCOCC3)c(F)c2)[C@@H]1c1ccc(OC)cc1` showed an IC50 (MCF7) of 38.2 µM, an IC50 (A549) of 14.2 µM and an IC50 (DU-145 [1]) of 8.69 µM. For the same compound, the IC50 (HeLa) was 42.7 µM.
For `CC[C@H]1OC(=O)N(c2ccc(N3CCOCC3)c(F)c2)[C@@H]1c1ccc(OC)cc1`, the Activity (DU-145 [2]) was 0.79%, the Activity (DU-145 [3]) was “Dose-dependent effect” and the Activity (DU-145 [4]) was 3.85%. For the same compound, the Activity (DU-145 [5]) was 16.19%, the Activity (DU-145 [6]) was 4.61% and the Activity (DU-145 [7]) was 19.45%. For the same compound, the inhibition (DU-145 [8]) was “Dose-dependent effect”, the Activity (DU-145 [9]) was 79.14% and the Activity (DU-145 [10]) was “Active”. For the same compound, the Activity (DU-145 [11]) was 6.54%, the Activity (DU-145 [12]) was 20.49% and the Activity (DU-145 [13]) was 1.93%. The Activity (DU-145 [14]) was “Active”, the Activity (DU-145 [15]) was 80.5% and the Activity (DU-145 [16]) was “Active”. For the same compound, the Activity (DU-145 [17]) was 75.65%, the IC50 (MCF7) was over 100 µM and the IC50 (A549) was 13.4 µM. For the same compound, the Activity (DU-145 [18]) was 91.11%, the Activity (DU-145 [19]) was 75.29% and the Activity (DU-145 [20]) was 3.56%. It also gave an IC50 (DU-145 [1]) of 9.47 µM, an IC50 (HeLa) of 23.3 µM and an Activity (DU-145 [21]) of 16.7%. The Activity (DU-145 [22]) was “Dose-dependent effect”.
With `COc1ccc([C@@H]2[C@H](CO)OC(=O)N2c2ccc(N3CCOCC3)c(F)c2)cc1` the IC50 (MCF7) was 36.1 µM, the IC50 (A549) was 43.2 µM and the IC50 (DU-145 [1]) was 38.5 µM. The IC50 (HeLa) was 35.9 µM.
Work on `COc1cccc2c1C(=O)c1c(O)c3c(c(O)c1C2=O)C[C@@](O)(C(=O)CO)C[C@@H]3O[C@H]1C[C@H](N)[C@H](O)[C@H](C)O1` [DOXORUBICIN] yielded an IC50 (A549) of 8.4 µM, an IC50 (DU-145 [1]) of 6.7 µM and an IC50 (HeLa) of 10.9 µM.
